pIC50: −log10 of the molar value. Several values for one entry are separate records, joined by “and”; a condition that tells them apart may be missing. Equal entries are not always repeated.
What was measured:
[1] = biological target: T1, Sterol O-acyltransferase 1 (Rattus norvegicus) (UniProt O70536); assay: Inhibition of Fu5AH Acyl coenzyme A:cholesterol acyltransferase at the concentration of 10 ug/mL
T1 sequence (whole entry): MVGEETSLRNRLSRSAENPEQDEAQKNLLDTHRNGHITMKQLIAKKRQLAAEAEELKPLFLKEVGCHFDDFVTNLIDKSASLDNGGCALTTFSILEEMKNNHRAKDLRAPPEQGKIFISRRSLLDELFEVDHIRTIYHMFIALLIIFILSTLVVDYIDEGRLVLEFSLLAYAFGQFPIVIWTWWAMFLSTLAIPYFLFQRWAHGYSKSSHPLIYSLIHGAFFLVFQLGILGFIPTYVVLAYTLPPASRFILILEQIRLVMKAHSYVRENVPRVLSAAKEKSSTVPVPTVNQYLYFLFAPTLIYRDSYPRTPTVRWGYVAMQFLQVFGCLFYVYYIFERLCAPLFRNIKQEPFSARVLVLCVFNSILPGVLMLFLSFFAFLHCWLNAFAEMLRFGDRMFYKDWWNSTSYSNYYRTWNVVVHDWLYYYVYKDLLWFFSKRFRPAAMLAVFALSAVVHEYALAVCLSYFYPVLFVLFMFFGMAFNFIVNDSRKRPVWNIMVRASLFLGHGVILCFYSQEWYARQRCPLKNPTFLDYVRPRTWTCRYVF

Rattus norvegicus [2] = species on record: Rattus norvegicus; assay: (§1) Percent control of serum cholesterol in cholesterol; format: functional; design: concentration or dose not given beside the values
In short: (§2)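 Male Sprague-Dawley rats (100–110 g), groups of 10, fed synthetic diet with 1% cholesterol; compound mixed into diet to give the stated daily dose (mg/kg) for 7 days. Serum from jugular bleed under anesthesia; VLDL+LDL separated from HDL by PEG-8000 precipitation in glycine buffer pH 9; values expressed as % of cholesterol-fed control; one-way design, LSD comparison.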

[3] = biological target: T2, Sterol O-acyltransferase 1 (Rattus norvegicus, UniProt O70536); assay: In vitro inhibition of Fu5AH acyl coenzyme A:cholesterol acyltransferase.
T2 sequence (O70536 whole entry): T1 sequence (whole entry)

Rattus norvegicus [4] = species on record: Rattus norvegicus; assay: as §1; format: functional; design: concentration or dose not given beside the values; in short: as §2; remark: listed apart in the source
Rattus norvegicus [5] = species on record: Rattus norvegicus; assay: as §1; format: functional; design: concentration or dose not given beside the values; in short: as §2; remark: listed apart in the source
Rattus norvegicus [6] = species on record: Rattus norvegicus; assay: (§3) The compound was tested for % control of serum cholesterol in cholesterol; format: functional; in short: as §2
Rattus norvegicus [7] = species on record: Rattus norvegicus; assay: as §3; format: functional; in short: as §2; remark: listed apart in the source
Rattus norvegicus [8] = species on record: Rattus norvegicus; assay: as §3; format: functional; in short: as §2; remark: listed apart in the source
Rattus norvegicus [9] = species on record: Rattus norvegicus; assay: as §3; format: functional; in short: as §2; remark: listed apart in the source
Rattus norvegicus [10] = species on record: Rattus norvegicus; assay: as §3; format: functional; in short: as §2; remark: listed apart in the source

| inhibition [1] | pIC50 [3] | SMILES | Control (Rattus norvegicus [2]) | Control (Rattus norvegicus [4]) | Control (Rattus norvegicus [5]) | also measured |
| --- | --- | --- | --- | --- | --- | --- |
| 31% |  | O=C1c2c(c(=O)n3nc(-c4ccccc4)cc3n2CS(=O)(=O)c2ccccc2)CN1C1CCCCC1 |  |  |  |  |
| 90% | 4.98 | O=C1c2c(c(=O)n3nc(-c4ccccc4)cc3n2Cc2ccccc2)CN1Cc1ccccc1 | 113% | 92% | 105% |  |
| 39% |  | O=C(Cn1c2c(c(=O)n3nc(-c4ccccc4)cc13)CN(C1CCCCCCCCCCC1)C2=O)c1ccccc1 | 76% | 92% | 83% |  |
| 87% | 5.56 | O=C(Cn1c2c(c(=O)n3nc(-c4ccccc4)cc13)CN(C1CCCCC1)C2=O)c1cccc([N+](=O)[O-])c1 | 126% | 83% | 106% |  |
| 39% |  | CCCCCCCCCCCCN1Cc2c(n(CC(=O)c3ccccc3)c3cc(-c4ccccc4)nn3c2=O)C1=O | 85% | 92% | 91% |  |
| 80% | 5.05 | CC(C)(C)CC(C)(C)N1Cc2c(n(CC(=O)c3ccccc3)c3cc(-c4ccccc4)nn3c2=O)C1=O | 96% | 122% | 107% |  |
| 88% | 5.10 | O=C1c2c(c(=O)n3nc(-c4ccccc4)cc3n2Cc2ccccc2)CN1C1CCCCC1 | 110% | 97% | 104% |  |
| 33% |  | O=C1c2c(c(=O)n3nc(-c4ccc(O)cc4)cc3n2Cc2ccccc2)CN1C1CCCCC1 |  |  |  |  |
| 78% | 4.86 | O=C(CCCn1c2c(c(=O)n3nc(-c4ccccc4)cc13)CN(C1CCCCC1)C2=O)c1ccccc1 |  |  |  |  |
| 13% |  | Cn1c2c(c(=O)n3nc(-c4ccccc4)cc13)CN(C1CCCCC1)C2=O |  |  |  |  |
| 8% |  | CN1Cc2c(n(Cc3ccccc3)c3cc(-c4ccccc4)nn3c2=O)C1=O |  |  |  |  |
| 25% |  | COC(=O)Cn1c2c(c(=O)n3nc(-c4ccccc4)cc13)CN(C1CCCCC1)C2=O | 109% | 112% | 109% |  |
| 75% |  | CCOc1ccc(-c2cc3n(Cc4ccccc4)c4c(c(=O)n3n2)CN(C2CCCCC2)C4=O)cc1 | 122% | 93% | 110% |  |
| 2% |  | CCCCCCCCCCCCCCCCOc1ccc(C(=O)Cn2c3c(c(=O)n4nc(-c5ccccc5)cc24)CN(C2CCCCC2)C3=O)cc1 |  |  |  |  |
| 48% |  | CCCCCCn1c2c(c(=O)n3nc(-c4ccccc4)cc13)CN(C1CCCCC1)C2=O |  |  |  |  |
| 55% |  | CC(C(=O)c1ccccc1)n1c2c(c(=O)n3nc(-c4ccccc4)cc13)CN(C1CCCCC1)C2=O (stereo not given) |  |  |  |  |
| 88% | 5.29 | O=C(Cn1c2c(c(=O)n3nc(-c4ccccc4)cc13)CN(C1CCCCC1)C2=O)c1ccc(F)cc1 | 95% | 101% | 98% |  |
| 83% | 5.36 | O=C(Cn1c2c(c(=O)n3nc(-c4ccccc4)cc13)CN(C1CC3CCC1C3)C2=O)c1ccccc1 (stereo not given) | 63% | 90% | 75% |  |
| 68% |  | O=C(Cn1c2c(c(=O)n3nc(-c4ccccc4)cc13)CN(C1CCCCCCC1)C2=O)c1ccccc1 | 67% | 100% | 83% |  |
| 75% | 4.81 | O=C1c2c(c(=O)n3nc(-c4ccccc4)cc3n2C/C=C/c2ccccc2)CN1C1CCCCC1 |  |  |  |  |

| inhibition [1] | pIC50 [3] | SMILES | Control (Rattus norvegicus [2]) | Control (Rattus norvegicus [4]) | Control (Rattus norvegicus [5]) | also measured |
| --- | --- | --- | --- | --- | --- | --- |
| 65% | 4.94 | C=CCOc1ccc(-c2cc3n(Cc4ccccc4)c4c(c(=O)n3n2)CN(C2CCCCC2)C4=O)cc1 | 98% | 95% | 94% |  |
| 75% |  | CCCCCCN1Cc2c(n(CC(=O)c3ccccc3)c3cc(-c4ccccc4)nn3c2=O)C1=O | 86% | 98% | 89% |  |
| 21% |  | O=C1c2c(c(=O)n3ncc(-c4ccccc4)c3n2Cc2ccccc2)CN1C1CCCCC1 |  |  |  |  |
| 70% | 5.26 | O=C(Cn1c2c(c(=O)n3nc(-c4ccccc4)cc13)CN(Cc1ccccc1)C2=O)c1ccccc1 | 101% | 100% | 100% |  |
| 85% | 5.19 | CC(C)CC(C)N1Cc2c(n(CC(=O)c3ccccc3)c3cc(-c4ccccc4)nn3c2=O)C1=O (stereo not given) | 57% | 89% | 72% |  |
| 1% |  | CCCCCCCC/C=C\CCCCCCCCN1Cc2c(n(CC(=O)c3ccccc3)c3cc(-c4ccccc4)nn3c2=O)C1=O | 69% | 86% | 76% |  |
| 18% |  | O=C1c2c(c(=O)n3nc(-c4ccccc4)cc3n2Cc2ccccc2)CN1c1ccccc1 |  |  |  |  |
| 12% |  | O=C1c2c(c(=O)n3nc(C4CCCCC4)cc3n2Cc2ccccc2)CN1C1CCCCC1 | 106% | 111% | 109% |  |
| 10% |  | COc1ccc(CN2Cc3c(n(CC(=O)c4ccccc4)c4cc(-c5ccccc5)nn4c3=O)C2=O)cc1 |  |  |  |  |
| 66% |  | O=C1c2c(c(=O)n3nc(-c4ccccc4)cc3n2CC(O)c2ccccc2)CN1C1CCCCC1 (stereo not given) |  |  |  |  |
| 19% |  | O=C(Cn1c2c(c(=O)n3nc(-c4ccccc4)cc13)CN(C1CCCCC1)C2=O)c1ccc2ccccc2c1 |  |  |  |  |
| 23% |  | O=C1c2c(c(=O)n3nc(-c4ccccc4)cc3n2Cc2ccccc2)CN1C[C@H]1CC[C@H](O)CC1 | 128% | 90% | 108% |  |
| 28% |  | CCOC(=O)CCCn1c2c(c(=O)n3nc(-c4ccccc4)cc13)CN(C1CCCCC1)C2=O |  |  |  |  |
| 52% |  | COc1ccc(C(=O)Cn2c3c(c(=O)n4nc(-c5ccccc5)cc24)CN(C2CCCCC2)C3=O)cc1 |  |  |  |  |
| 1% |  | COC(=O)c1ccc(C(=O)Cn2c3c(c(=O)n4nc(-c5ccccc5)cc24)CN(C2CCCCC2)C3=O)cc1 | 116% | 99% | 107% |  |
| 25% |  | O=C1c2c(c(=O)n3nccc3n2Cc2ccccc2)CN1C1CCCCC1 |  |  |  |  |
| 97% | 5.06 | O=C1c2c(c(=O)n3nc(-c4ccccc4)cc3n2CC2CCCCC2)CN1C1CCCCC1 | 144% | 80% | 111% |  |
| 30% |  | CC(c1ccccc1)N1Cc2c(n(CC(=O)c3ccccc3)c3cc(-c4ccccc4)nn3c2=O)C1=O (stereo not given) | 90% | 92% | 91% |  |
| 92% | 5.44 | O=C(Cn1c2c(c(=O)n3nc(-c4ccccc4)cc13)CN(C1CCCCC1)C2=O)c1ccccc1 | 65% | 128% | 97% and 88% | Control (Rattus norvegicus [6]): 133%; Control (Rattus norvegicus [7]): 84%; Control (Rattus norvegicus [8]): 120%; Control (Rattus norvegicus [9]): 75%; Control (Rattus norvegicus [10]): 97% |
| 55% | 4.64 | O=C1c2c(c(=O)n3nc(-c4ccccc4)cc3n2CSc2ccccc2)CN1C1CCCCC1 |  |  |  |  |

From ChEMBL document CHEMBL1125881, “Synthesis and hypocholesterolemic activity of 6,7-dihydro-4H-pyrazolo[1,5-a]pyrrolo[3,4-d]pyrimidine-5,8-diones, novel inhibitors of acylCoA:cholesterol O-acyltransferase” (J Med Chem, 1991)
